Measured values as given in ChEMBL document CHEMBL5724801, “EUbOPEN Chemogenomics Library - Multiplex” (2024).
“And” between values parts separate entries of the source, which are not always exact repeats. Identical values can stand only once.

System: U2OS
Experiment: Multiplex assay against U2OS
Format: toxicity, cell-based
Conditions: human
How it was run: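 Imaging took place on a CQ1 microscope at 37°C and 5% CO2 once compound had been added to live cells stained at seeding with Hoechst33342, BioTracker Green Microtubule Cytoskeleton Dye, MitoTracker Red and Annexin V Alexa Fluor 680. CellPathfinder machine-learning gating classed cells as Hoechst high-intensity objects or normal cells, classed normal cells as having healthy, pyknosed or fragmented nuclei, and classed pyknosed cells as mitotic or apoptotic. Tubulin, mitochondrial-mass and membrane-permeability phenotypes are per cents of the healthy-nucleus cells.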

[1] = 12 h, 1 µM, compound concentration 1 uM
[2] = 12 h, 10 µM, compound concentration 10 uM
[3] = 24 h, 1 µM, compound concentration 1 uM
[4] = 24 h, 10 µM, compound concentration 10 uM
[5] = 48 h, 1 µM, compound concentration 1 uM
[6] = 48 h, 10 µM, compound concentration 10 uM

O=C(O)c1cc2ccccc2c(Cc2c(O)c(C(=O)O)cc3ccccc23)c1O [PAMOIC ACID]
Population Apoptotic (%) [1]: 85% and 50%
Population Fragmented Nuclei (%) [1]: 23% and 15%
Population Healthy Nuclei (%) [1]: 68% and 73%
Population Hoechst High Intensity Objects (%) [1]: 1% and 0%
Population Membrane Permeable-Phenotype (%) [1]: 2% and 12%
Population Mitochondria Different-Phenotype (%) [1]: 0% and 6%
Population Normal (%) [1]: 98% and 100%
Population Pyknosed Nuclei (%) [1]: 8% and 11%
Population Tubulin-Different-Phenotype (%) [1]: 0% and 13%
Total Cell Count [1]: 246 and 109
Population Apoptotic (%) [2]: 75% and 87%
Population Fragmented Nuclei (%) [2]: 19%
Population Healthy Nuclei (%) [2]: 75%
Population Hoechst High Intensity Objects (%) [2]: 2% and 0%
Population Membrane Permeable-Phenotype (%) [2]: 6% and 5%
Population Mitochondria Different-Phenotype (%) [2]: 1% and 3%
Population Mitotic Cells (%) [2]: 25% and 12%
Population Normal (%) [2]: 97% and 100%
Population Pyknosed Nuclei (%) [2]: 4% and 5%
Population Tubulin-Different-Phenotype (%) [2]: 4% and 2%
Total Cell Count [2]: 259 and 140
Population Apoptotic (%) [3]: 92% and 76%
Population Fragmented Nuclei (%) [3]: 18% and 20%
Population Healthy Nuclei (%) [3]: 72% and 70%
Population Hoechst High Intensity Objects (%) [3]: 1% and 0%
Population Membrane Permeable-Phenotype (%) [3]: 2% and 11%
Population Mitochondria Different-Phenotype (%) [3]: 0% and 2%
Population Mitotic Cells (%) [3]: 8% and 23%
Population Normal (%) [3]: 98% and 99%
Population Pyknosed Nuclei (%) [3]: 8% and 9%
Population Tubulin-Different-Phenotype (%) [3]: 1% and 7%
Total Cell Count [3]: 288 and 139
Population Apoptotic (%) [4]: 82% and 90%
Population Fragmented Nuclei (%) [4]: 17% and 13%
Population Healthy Nuclei (%) [4]: 76% and 79%
Population Hoechst High Intensity Objects (%) [4]: 3% and 1%
Population Membrane Permeable-Phenotype (%) [4]: 5% and 7%
Population Mitochondria Different-Phenotype (%) [4]: 2% and 3%
Population Mitotic Cells (%) [4]: 17% and 9%
Population Normal (%) [4]: 96% and 98%
Population Pyknosed Nuclei (%) [4]: 5% and 6%
Population Tubulin-Different-Phenotype (%) [4]: 3% and 7%
Total Cell Count [4]: 314 and 163
Population Apoptotic (%) [5]: 83% and 90%
Population Fragmented Nuclei (%) [5]: 16% and 11%
Population Healthy Nuclei (%) [5]: 74% and 76%
Population Hoechst High Intensity Objects (%) [5]: 1% and 2%
Population Membrane Permeable-Phenotype (%) [5]: 2% and 9%
Population Mitochondria Different-Phenotype (%) [5]: 1% and 3%
Population Mitotic Cells (%) [5]: 16% and 10%
Population Normal (%) [5]: 98% and 97%
Population Pyknosed Nuclei (%) [5]: 9% and 11%
Population Tubulin-Different-Phenotype (%) [5]: 2% and 5%
Total Cell Count [5]: 469 and 177
Population Apoptotic (%) [6]: 96% and 89%
Population Fragmented Nuclei (%) [6]: 15% and 20%
Population Healthy Nuclei (%) [6]: 77% and 66%
Population Hoechst High Intensity Objects (%) [6]: 3% and 0%
Population Membrane Permeable-Phenotype (%) [6]: 5% and 6%
Population Mitochondria Different-Phenotype (%) [6]: 1% and 2%
Population Mitotic Cells (%) [6]: 3% and 10%
Population Normal (%) [6]: 96% and 99%
Population Pyknosed Nuclei (%) [6]: 6% and 13%
Population Tubulin-Different-Phenotype (%) [6]: 4% and 2%
Total Cell Count [6]: 455 and 218

c1ccc2nc(N3CCNCC3)ccc2c1 [QUIPAZINE]
Population Apoptotic (%) [1]: 38.46% and 42.86%
Population Fragmented Nuclei (%) [1]: 2.12% and 3.18%
Population Healthy Nuclei (%) [1]: 85.61% and 83.44%
Population Hoechst High Intensity Objects (%) [1]: 0%
Population Membrane Permeable-Phenotype (%) [1]: 0.28% and 1.53%
Population Mitotic Cells (%) [1]: 61.54% and 57.14%
Population Normal (%) [1]: 100%
Population Pyknosed Nuclei (%) [1]: 12.26% and 13.38%
Population Tubulin-Different-Phenotype (%) [1]: 0.28% and 0%
Total Cell Count [1]: 424 and 157
Population Apoptotic (%) [2]: 41.67% and 21.05%
Population Fragmented Nuclei (%) [2]: 2.14% and 2.94%
Population Healthy Nuclei (%) [2]: 88.24% and 85.88%
Population Hoechst High Intensity Objects (%) [2]: 0%
Population Membrane Permeable-Phenotype (%) [2]: 2.12% and 2.05%
Population Mitochondria Different-Phenotype (%) [2]: 0.61% and 9.59%
Population Mitotic Cells (%) [2]: 58.33% and 78.95%
Population Normal (%) [2]: 100%
Population Pyknosed Nuclei (%) [2]: 9.63% and 11.18%
Population Tubulin-Different-Phenotype (%) [2]: 1.21% and 0%
Total Cell Count [2]: 374 and 170
Population Apoptotic (%) [3]: 52.86% and 39.13%
Population Fragmented Nuclei (%) [3]: 0.69% and 1.94%
Population Healthy Nuclei (%) [3]: 87.26% and 86.89%
Population Hoechst High Intensity Objects (%) [3]: 0.17% and 0%
Population Membrane Permeable-Phenotype (%) [3]: 0.79% and 3.91%
Population Mitochondria Different-Phenotype (%) [3]: 0.39% and 6.7%
Population Mitotic Cells (%) [3]: 47.14% and 60.87%
Population Normal (%) [3]: 99.83% and 100%
Population Pyknosed Nuclei (%) [3]: 12.05% and 11.17%
Population Tubulin-Different-Phenotype (%) [3]: 1.38% and 0%
Total Cell Count [3]: 582 and 206
Population Apoptotic (%) [4]: 40.82% and 48%
Population Fragmented Nuclei (%) [4]: 0.76% and 0%
Population Healthy Nuclei (%) [4]: 89.87% and 89.41%
Population Hoechst High Intensity Objects (%) [4]: 0%
Population Membrane Permeable-Phenotype (%) [4]: 1.06% and 3.32%
Population Mitochondria Different-Phenotype (%) [4]: 0.43% and 6.16%
Population Mitotic Cells (%) [4]: 59.18% and 52%
Population Normal (%) [4]: 100%
Population Pyknosed Nuclei (%) [4]: 9.37% and 10.59%
Population Tubulin-Different-Phenotype (%) [4]: 1.28% and 0%
Total Cell Count [4]: 523 and 236
Population Apoptotic (%) [5]: 43.56% and 50%
Population Fragmented Nuclei (%) [5]: 2.56% and 1.98%
Population Healthy Nuclei (%) [5]: 88.55% and 87.25%
Population Hoechst High Intensity Objects (%) [5]: 0%
Population Membrane Permeable-Phenotype (%) [5]: 0.9% and 1.95%
Population Mitochondria Different-Phenotype (%) [5]: 0.2% and 3.9%
Population Mitotic Cells (%) [5]: 56.44% and 50%
Population Normal (%) [5]: 100%
Population Pyknosed Nuclei (%) [5]: 8.9% and 10.76%
Population Tubulin-Different-Phenotype (%) [5]: 0.9% and 0.32%
Population Apoptotic (%) [6]: 39.47% and 52.17%
Population Fragmented Nuclei (%) [6]: 3.42% and 0.25%
Population Healthy Nuclei (%) [6]: 89.16% and 94.06%
Population Hoechst High Intensity Objects (%) [6]: 0% and 0.25%
Population Membrane Permeable-Phenotype (%) [6]: 0.99% and 2.63%
Population Mitochondria Different-Phenotype (%) [6]: 0.11% and 1.84%
Population Mitotic Cells (%) [6]: 60.53% and 47.83%
Population Normal (%) [6]: 100% and 99.75%
Population Pyknosed Nuclei (%) [6]: 7.42% and 5.69%
Population Tubulin-Different-Phenotype (%) [6]: 1.42% and 0.79%
Total Cell Count [6]: 1024 and 405

CCC(=O)N1CCN(c2ccc(-n3c(=O)ccc4cnc5ccc(-c6cnc7ccccc7c6)cc5c43)cc2C(F)(F)F)CC1 [TORIN1]
Population Apoptotic (%) [2]: 68% and 76%
Population Healthy Nuclei (%) [2]: 55% and 71%
Population Hoechst High Intensity Objects (%) [2]: 1% and 3%
Population Mitochondria Different-Phenotype (%) [2]: 7%
Population Normal (%) [2]: 98% and 96%
Population Tubulin-Different-Phenotype (%) [2]: 5% and 9%
Total Cell Count [2]: 288 and 109
Population Apoptotic (%) [4]: 77% and 73%
Population Healthy Nuclei (%) [4]: 54% and 72%
Population Hoechst High Intensity Objects (%) [4]: 1% and 2%
Population Mitochondria Different-Phenotype (%) [4]: 9%
Population Normal (%) [4]: 98% and 97%
Population Tubulin-Different-Phenotype (%) [4]: 5% and 3%
Total Cell Count [4]: 287 and 115
Population Apoptotic (%) [6]: 78% and 82%
Population Healthy Nuclei (%) [6]: 44%
Population Hoechst High Intensity Objects (%) [6]: 7% and 2%
Population Normal (%) [6]: 93% and 97%
Population Tubulin-Different-Phenotype (%) [6]: 8% and 5%
Total Cell Count [6]: 300 and 147

CC(C)(C)c1ccc(S(=O)(=O)Nc2ccc(Cl)cc2C(=O)c2cc[n+]([O-])cc2)cc1 [VERCIRNON]
Population Apoptotic (%) [1]: 77% and 100%
Population Fragmented Nuclei (%) [1]: 28% and 15%
Population Healthy Nuclei (%) [1]: 61% and 79%
Population Hoechst High Intensity Objects (%) [1]: 1% and 0%
Population Membrane Permeable-Phenotype (%) [1]: 8%
Population Mitochondria Different-Phenotype (%) [1]: 5% and 4%
Population Mitotic Cells (%) [1]: 22% and 0%
Population Normal (%) [1]: 98% and 99%
Population Pyknosed Nuclei (%) [1]: 10% and 5%
Population Tubulin-Different-Phenotype (%) [1]: 4% and 3%
Total Cell Count [1]: 307 and 156
Population Apoptotic (%) [2]: 77% and 50%
Population Fragmented Nuclei (%) [2]: 24% and 21%
Population Healthy Nuclei (%) [2]: 68% and 77%
Population Hoechst High Intensity Objects (%) [2]: 1% and 0%
Population Mitochondria Different-Phenotype (%) [2]: 2%
Population Mitotic Cells (%) [2]: 22% and 50%
Population Normal (%) [2]: 98% and 99%
Population Pyknosed Nuclei (%) [2]: 6% and 1%
Total Cell Count [2]: 266 and 123
Population Apoptotic (%) [3]: 89% and 92%
Population Fragmented Nuclei (%) [3]: 25% and 18%
Population Healthy Nuclei (%) [3]: 67% and 74%
Population Hoechst High Intensity Objects (%) [3]: 1% and 0%
Population Membrane Permeable-Phenotype (%) [3]: 8% and 2%
Population Mitochondria Different-Phenotype (%) [3]: 5% and 4%
Population Mitotic Cells (%) [3]: 10% and 7%
Population Normal (%) [3]: 98% and 99%
Population Pyknosed Nuclei (%) [3]: 7%
Population Tubulin-Different-Phenotype (%) [3]: 4% and 2%
Total Cell Count [3]: 357 and 183
Population Apoptotic (%) [4]: 76% and 71%
Population Fragmented Nuclei (%) [4]: 21% and 22%
Population Healthy Nuclei (%) [4]: 72%
Population Hoechst High Intensity Objects (%) [4]: 2% and 1%
Population Mitochondria Different-Phenotype (%) [4]: 1%
Population Mitotic Cells (%) [4]: 23% and 28%
Population Normal (%) [4]: 97% and 98%
Population Pyknosed Nuclei (%) [4]: 5% and 4%
Total Cell Count [4]: 297 and 160
Population Apoptotic (%) [5]: 82% and 84%
Population Fragmented Nuclei (%) [5]: 19% and 15%
Population Healthy Nuclei (%) [5]: 73% and 75%
Population Hoechst High Intensity Objects (%) [5]: 3% and 4%
Population Membrane Permeable-Phenotype (%) [5]: 5% and 7%
Population Mitochondria Different-Phenotype (%) [5]: 3% and 2%
Population Mitotic Cells (%) [5]: 17% and 15%
Population Normal (%) [5]: 96% and 95%
Population Pyknosed Nuclei (%) [5]: 6% and 9%
Population Tubulin-Different-Phenotype (%) [5]: 4% and 2%
Total Cell Count [5]: 515 and 296
Population Apoptotic (%) [6]: 79% and 77%
Population Fragmented Nuclei (%) [6]: 18% and 26%
Population Healthy Nuclei (%) [6]: 75% and 65%
Population Hoechst High Intensity Objects (%) [6]: 1% and 2%
Population Membrane Permeable-Phenotype (%) [6]: 2% and 8%
Population Mitochondria Different-Phenotype (%) [6]: 1% and 5%
Population Mitotic Cells (%) [6]: 20% and 22%
Population Normal (%) [6]: 98% and 97%
Population Pyknosed Nuclei (%) [6]: 5% and 8%
Population Tubulin-Different-Phenotype (%) [6]: 1% and 11%
Total Cell Count [6]: 414 and 215
